Bioassay records (PubChem BioAssay)
PMI act: activators of human PMI, primary screen, biochemical, fluorescence intensity, near-Km mannose 6-phosphate. Mannose-6-phosphate isomerase (Homo sapiens), P34949. purified human PMI, coupled resazurin fluorescence, 20 min; stronger effect = higher value; 1 = vehicle control, 0 substrate-free wells. activation factor at 20 µM. 190,000 tested, 0.005% active. AID 1214, 2008;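 active means activation factor of 2 or more at 20 µM, relative to plate controls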
Target sequence (P34949 whole entry, looked up): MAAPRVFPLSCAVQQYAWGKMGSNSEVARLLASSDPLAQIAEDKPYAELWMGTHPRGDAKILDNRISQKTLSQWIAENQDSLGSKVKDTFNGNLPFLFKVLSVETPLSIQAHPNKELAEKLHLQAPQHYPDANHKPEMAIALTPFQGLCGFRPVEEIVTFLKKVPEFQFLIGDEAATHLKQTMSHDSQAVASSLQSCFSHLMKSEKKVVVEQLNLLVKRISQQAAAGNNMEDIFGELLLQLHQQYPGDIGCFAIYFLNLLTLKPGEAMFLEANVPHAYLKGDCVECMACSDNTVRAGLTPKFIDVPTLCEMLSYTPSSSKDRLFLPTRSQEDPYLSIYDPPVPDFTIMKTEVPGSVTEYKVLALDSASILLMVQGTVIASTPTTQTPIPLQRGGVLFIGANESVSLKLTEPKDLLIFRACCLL
m-calpain inh: inhibitors of pig calpain II, primary screen, biochemical, fluorogenic peptide substrate, 1536-well. purified calpain II, 30 min. inhibition, % at 16 µM. 220,000 tested, 0.37% active. AID 1236, 2008;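 active means inhibition above about 50%, limit read from the data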
PMI act satM6P: human PMI activators, high substrate, primary screen, biochemical, fluorescence intensity, near-saturating mannose 6-phosphate; 190,000 tested, 0.34% active; activation factor at 20 µM; Mannose-6-phosphate isomerase (Homo sapiens), P34949; coupled PMI enzyme assay, resazurin fluorescence, 20 min; stronger effect = higher value; 1 = untreated enzyme, 0 = substrate-free blank;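 active means activation factor of 2 or more at 20 µM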
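Test system – human PMI in coupled enzyme assay · Timing – 20 min incubation at room temperature · Detection – Diaphorase-driven resazurin-to-resorufin fluorescence, excitation 544, emission 590 nm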
Lmaj promast: Leishmania major promastigote growth inhibition, primary screen | Leishmania major promastigotes, resazurin fluorescence viability | AID 1063, 2008 | inhibition, % at 10 µM | 200,000 tested, 9% active; in the data active means inhibition above about 50%;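 further: promastigotes grown with compound for 44 hours at 28 °C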
Rad51 HR inh: human RAD51 strand exchange inhibitors, primary screen, biochemical, fluorescence; AID 1385, 2008; inhibition, % at 10 µM; hRad51 DNA strand exchange, fluorescence dequenching; 200,000 tested, 0.085% active;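 active means inhibition above 40% at the single screening dose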
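Material: Human Rad51 nucleoprotein filaments preassembled on unlabelled ssDNA | Also added: Labelled 47-mer dsDNA for strand exchange | Dosing: Single dose, 10 µM final compound | Schedule: 30-min compound preincubation and 15-min exchange, both room temperature | Technique: Fluorescence dequenching at 485/520 nm | Measure: Percent inhibition relative to plate controls and blanks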
WT yeast gro inh: growth inhibition of WT strain, primary screen, mitochondrial fusion inhibitor project, WT and mutant strains, chemical genetic; mitochondrial fusion phenotypic screen; inhibition, % at 10 µM; 190,000 tested, 2.1% active; AID 1362, 2008; in the data active means inhibition above about 58%; tested in S. cerevisiae
Numbers stand for hits; - = inactive; . = no result given. In the library only some 9.8% were active in any assay of this set; here they are far more common.

SMILES	PMI act	m-calpain inh	PMI act satM6P	Lmaj promast	Rad51 HR inh	WT yeast gro inh
COc1ccc(S(=O)(=O)Nc2ccccc2C(=O)Nc2nc(-c3ccc(F)cc3)cs2)cc1OC	-	-	-	53	-	59
COc1cc(NC(=O)c2ccc(OC)c([N+](=O)[O-])c2)ccc1NC(=O)c1cccs1	-	-	-	84	-	-
CC(=O)c1ccc(-n2c(SCC(=O)c3c[nH]c4ccccc34)nc3ccccc3c2=O)cc1	-	-	-	-	-	-
CCCNC(=S)Nc1cccc(C(F)(F)F)c1	-	-	-	71	-	-
CCOC(=O)C1CCN(Cc2cn(C)nc2-c2ccc(Oc3ccccc3)cc2)CC1	-	-	-	79	-	-
CCOc1ccc(Cl)cc1S(=O)(=O)N1CCN(c2ccc(C)c(C)c2)CC1	-	-	-	89	-	-
Cc1ccc(C2CC(c3ccc(NS(C)(=O)=O)cc3)=NN2C(=O)c2ccco2)cc1 (stereo not drawn)	-	-	-	-	-	-
COc1cc(OC)c(OC)cc1CN1CCC(O)CC1	.	-	.	.	.	.
COCCCN1C(=O)/C(=C/c2ccc(CNS(=O)(=O)c3ccccc3)o2)C(C(=O)OC)=C1C	-	-	-	-	-	-
CN(C)S(=O)(=O)c1cccc(NC(=O)COC(=O)/C=C/c2ccco2)c1	-	-	-	-	-	-
O=C(Oc1cccc2cccnc12)c1cccc(-n2cnnn2)c1	-	-	-	-	-	-
N#Cc1cnn2c(-c3ccc(Cl)cc3Cl)ccnc12	-	-	-	-	-	-
C=CCN(c1ccccc1)S(=O)(=O)c1ccc(Cl)c(C(=O)OCC(=O)c2[nH]c(C)c(C(C)=O)c2C)c1	-	-	-	76	-	-
O=C(NC1CCCCC1)N1CCC(c2nc(-c3ccc(S(=O)(=O)N4CCCC4)cc3)no2)CC1	-	-	-	75	-	-
COc1ccccc1N1CCN(C(=O)C(Sc2ccccc2)c2ccccc2)CC1 (stereo not drawn)	-	-	-	81.5	-	-
C=CCNC(=S)Nc1cccc([N+](=O)[O-])c1	.	-	.	.	-	.
S=C(NCCN1CCOCC1)NC1CCCC1	-	-	-	-	-	-
Cc1ccc(Sc2c(C)nn(C(=O)C3CC3)c2C)cc1	-	-	-	-	-	85
N#C/C=C(/N)N1CCN(c2ccc(Cl)c(Cl)c2)CC1	-	-	-	70	-	-
O=C(C1CCCN(Cc2ccc3c(c2)OCO3)C1)N1CCCC1 (stereo not drawn)	-	-	-	-	-	-
COc1ccc(-n2c(O)c(/C=N/NS(=O)(=O)c3cccc([N+](=O)[O-])c3)c3ccccc3c2=O)cc1OC	-	-	2.1	-	-	-
COc1ccc(-n2cc(CNCCc3nc(C)cc(C)n3)c(-c3ccccc3Cl)n2)cc1	.	-	.	-	-	-
CCN(CC)S(=O)(=O)c1ccc(NC(=O)c2nc3nc(C)cc(C)n3n2)cc1	.	-	.	.	-	.
O=c1c(Cl)c(N2CCN(S(=O)(=O)c3ccc(F)cc3)CC2)cnn1-c1cccc(Cl)c1	-	-	-	98.4	-	-
NC(=O)c1nn(-c2ccc(Cl)cc2Cl)c(=O)cc1O	-	-	-	-	-	-
SMILES	PMI act	m-calpain inh	PMI act satM6P	Lmaj promast	Rad51 HR inh	WT yeast gro inh
C=CCC1(Cl)C(=O)C(Cl)=C(N2CCN(C)CC2)C1(OC)OC (stereo not drawn)	.	-	.	.	-	.
O=c1[nH]c(CN2CCN(Cc3ccc4c(c3)OCO4)CC2)nc2ccccc12	-	-	-	91	-	-
CCOc1ccc(NC(=O)CCC(=O)c2ccc(-c3ccccc3)cc2)cc1	-	-	-	50	-	-
CC(C)CNC(=O)c1ccccc1NC(=O)/C=C/c1cccc([N+](=O)[O-])c1	-	-	-	52.6	-	-
Cc1ccc2cc(CN(Cc3ccco3)C(=S)NCC3CCCO3)c(=O)[nH]c2c1C (stereo not drawn)	-	-	-	-	.	-
CNC(=S)N1CCN(c2ccc(Cl)c(Cl)c2)CC1	-	-	-	-	.	-
CCN1CCCC1CNC(=O)c1ccc(Sc2ccc(F)cc2)c([N+](=O)[O-])c1 (stereo not drawn)	-	-	-	100	-	-
COc1ccc(-c2cc(-c3cc(OC)ccc3O)[nH]n2)cc1	-	-	-	91	-	-
COc1cc(NC(=O)CSc2nccc(C)n2)c(C)cc1[N+](=O)[O-]	-	-	-	-	-	-
O=C(NCc1ccc2c(c1)OCO2)c1ccc(-c2ccc(Cl)cc2)o1	-	-	-	-	-	69
CCOC(=O)c1c(C)[nH]c(C)c1C(=O)COC(=O)/C=C/c1ccc(OC(F)F)cc1	-	-	-	-	-	-
CCc1nnc(NC(=O)CCC(=O)NCCc2ccc(OC)c(OC)c2)s1	-	-	-	61	-	-
CCCCN1C(=O)/C(=C(/C#N)C(=O)N2CCCC2)c2ccccc21	.	-	.	.	-	.
COc1ccc(CN2CCN(C3CCOCC3)CC2CCO)c(C)c1C (stereo not drawn)	-	-	-	81.1	-	-
O=C1N=c2ccccc2=C1c1sc(=S)n(Cc2ccccc2Cl)c1O	.	-	.	.	-	.
CC1=C(C(=O)OCC2CCCO2)C(c2ccsc2)C2=C(CCCC2=O)N1 (stereo not drawn)	-	-	-	-	-	-
CN1CCN(C2=C(Cl)C(=O)N(Cc3ccccc3)C2=O)CC1	-	-	-	95.8	52.4	-
Cc1ccc(-n2cc(CN3CCN(Cc4nccn4C)CC3)c(-c3cccc(C)c3)n2)cc1	-	-	-	-	-	66
CC(C)Cn1c(N)c(C(=O)COC(=O)c2cnc(Cl)c(Cl)c2)c(=O)n(C)c1=O	-	63	-	-	-	-
COc1cccc(/C=C/C(=C2/C(=O)N(c3ccccc3)N=C2C)c2ccc(Br)cc2)c1OC	-	-	-	100.0	-	-
Cc1sc2nc(CN3CCCCC3)nc(N3CCN(C(=O)c4ccco4)CC3)c2c1C	-	-	-	-	-	-
COc1ccc(NC(=O)c2nn(C)c(=O)c3ccccc23)cc1S(=O)(=O)Nc1ccccc1Cl	-	-	-	60	-	-
CCOC(=O)C1(Cc2cccc(OC)c2)CCN(Cc2ccccc2)CC1	-	-	-	-	-	-
COc1ccc(-c2cc(-c3ccc(OC)c(OC)c3)n[nH]2)c(O)c1	-	-	-	99	-	-
COC(=O)c1ccccc1N/C=C/C(=O)c1ccc(Br)cc1	-	-	-	73	-	-
NC(=O)c1c(NC(=O)c2ccncc2)sc2c1CCCC2	-	-	-	-	.	-
CCN(CC)CCSc1nnc2c3ccccc3n(Cc3ccccc3)c2n1	.	-	.	.	-	.
